Experimental data as given in ChEMBL document CHEMBL3351277, “Discovery and structure-activity relationship studies of irreversible benzisothiazolinone-based inhibitors against Staphylococcus aureus sortase A transpeptidase” (Bioorg Med Chem, 2014).
In brackets after ≈: the same amount, converted by molar mass. Activity calls are given as the source filed them. The rule behind the calls is not given here.

Assays:
[1] = molecular target: T1, Sortase A (Staphylococcus aureus, UniProt Q9S446); assay: Inhibition of Staphylococcus aureus sortase A using dabcyl-QALPETGEE-edans as substrate incubated for 1 hr prior to substrate addition measured at 1 min interval for 1 hr by FRET analysis
T1 sequence (Q9S446 whole entry): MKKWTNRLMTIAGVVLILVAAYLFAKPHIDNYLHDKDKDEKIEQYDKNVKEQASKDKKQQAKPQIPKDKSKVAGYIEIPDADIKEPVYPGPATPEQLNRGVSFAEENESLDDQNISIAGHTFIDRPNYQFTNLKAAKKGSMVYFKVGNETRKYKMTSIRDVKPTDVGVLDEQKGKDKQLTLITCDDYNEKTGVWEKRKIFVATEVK
Procedure, shortened: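 Recombinant S. aureus SrtA catalytic domain (residues 1–59 deleted, C-terminal His6; E. coli BL21(DE3), Ni-NTA then gel filtration), 10 µM, preincubated 1 h at 37 °C with increasing inhibitor concentrations in 50 mM Tris-HCl pH 7.5, 5 mM CaCl2, 150 mM NaCl; then 20 µM substrate added. Fluorescence (ex 350/em 495 nm) read each minute for 1 h; progress curves constructed for IC50.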

[2] = system: Staphylococcus aureus; assay: Antibacterial activity against Staphylococcus aureus ATCC 25904 after 24 hrs by broth dilution method; type: functional; details: ATCC 25904, 24 h
Procedure, shortened: (§1)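 Broth microdilution, 0.1–500 µg/mL in Mueller Hinton broth for S. aureus and S. epidermidis and Luria Bertani broth for E. coli. Inoculum was log-phase culture at OD600 0.1, incubated 24 h at 37 °C, with growth read as A600. Triplicates, repeated three times.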

[3] = system: Staphylococcus epidermidis; assay: Antibacterial activity against Staphylococcus epidermidis ATCC 12228 after 24 hrs by broth dilution method; type: functional; details: ATCC 12228, 24 h; procedure, shortened: as §1
[4] = system: Escherichia coli; assay: Antibacterial activity against Escherichia coli ATCC 25922 after 24 hrs by broth dilution method; type: functional; details: ATCC 25922, 24 h; procedure, shortened: as §1
[5] = Cytotoxicity against Swiss mouse NIH/3T3 cells after 48 hrs by MTT assay; type: cell-based; details: NIH3T3, 48 h
Procedure, shortened: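 NIH 3T3 fibroblasts were seeded in DMEM with 10% FCS and rested 24 h, then exposed to graded compound concentrations for 48 h. Medium was replaced with phenol-red-free medium plus 1 mM MTT for 3 h, then 1% SDS–HCl was added for 4 h. A570 was read. IC50 was the 50% proliferation inhibition versus untreated control, from nonlinear dose–response regression.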

[6] = molecular target: T2, Sortase A (Staphylococcus aureus) (UniProt Q9S446); assay: Irreversible binding affinity to Staphylococcus aureus sortase A by 15N-1H HSQC NMR spectroscopy
T2 sequence (whole entry): T1 sequence (Q9S446 whole entry)
Procedure, shortened: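 2D 15N–1H HSQC used 15N-labelled SrtAΔN59-6His (E. coli BL21(DE3), M9 with 15N-ammonium) at 0.3 mM. Buffer was 20 mM sodium acetate, 50 mM NaCl, 10 mM CaCl2, pH 6.0, 6% D2O. Inhibitor (100 mM stock in DMSO-d6) was added stepwise with a spectrum after each addition. Reversibility was checked by HSQC after dialysis against NMR buffer (100-fold dilution).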

| IC50 [1] | SMILES | MIC [2] [µM] | MIC [3] [µM] | MIC [4] [µM] | IC50 [5] [µM] | IC50 ([1]; read-out: IC50) [µM] | Activity [6] |
| --- | --- | --- | --- | --- | --- | --- | --- |
| Not Active | COC(=O)C12CC3CC(CC(N)(C3)C1)C2.Cl | > 2030 | > 2030 | > 2030 | 2290 | – | – |
| – | COC(=O)C12CC3CC(CC(NC(=O)CCn4sc5ccccc5c4=O)(C3)C1)C2 | 38.6 (≈ 16 µg/mL) | 19.3 (≈ 8 µg/mL) | > 1210 | 12.1 | 5.08 | – |
| – | CC12CC3(C)CC(O)(C1)CC(NC(=O)Cn1sc4ccccc4c1=O)(C2)C3 | 20.7 (≈ 8 µg/mL) | 20.7 (≈ 8 µg/mL) | > 1290 | 1.33 | 3.87 | – |
| – | O=C(CCn1sc2cccc(F)c2c1=O)NC12CC3CC(CC(O)(C3)C1)C2 | 164 (≈ 64 µg/mL) | 164 (≈ 64 µg/mL) | > 1280 | 1.34 | 6.26 | – |
| – | O=C(CCn1sc2cccc(F)c2c1=O)NNC(=O)C12CC3CC(CC(C3)C1)C2 | 38.3 (≈ 16 µg/mL) | 19.2 (≈ 8 µg/mL) | > 1200 | 1.67 | 3.39 | – |
| Not Active | Cl.NC12CC3CC(CC(C3)C1)C2 [AMANTADINE HYDROCHLORIDE] | > 2660 | > 2660 | > 2660 | 2290 | – | – |
| – | CN(C)CCC(=O)c1ccc(Cl)c(Cl)c1 | 113 (≈ 27.9 µg/mL) | 56.6 (≈ 13.9 µg/mL) | > 1770 | 9.71 | 16.9 | – |
| – | CC12CC3(C)CC(O)(C1)CC(NC(=O)CCn1sc4cccc(F)c4c1=O)(C2)C3 | 38.2 (≈ 16 µg/mL) | 38.2 (≈ 16 µg/mL) | > 1190 | 2.17 | 3.96 | – |
| – | COC(=O)C12CC3CC(CC(NC(=O)CCn4sc5cccc(F)c5c4=O)(C3)C1)C2 | 37 (≈ 16 µg/mL) | 18.5 (≈ 8 µg/mL) | > 1160 | 8.02 | 5.06 | – |
| – | CC12CC3CC(C)(C1)CC(NC(=O)CCn1sc4cccc(F)c4c1=O)(C3)C2 | 39.7 (≈ 16 µg/mL) | 2.48 (≈ 0.998 µg/mL) | > 1240 | 9.89 | 4.07 | – |
| – | O=C(CCn1sc2ccccc2c1=O)NNC(=O)C12CC3CC(CC(C3)C1)C2 | 20 (≈ 8 µg/mL) | 10 (≈ 4 µg/mL) | > 1250 | 12.2 | 4.22 | – |
| – | CC12CC3CC(C)(C1)CC(NC(=O)CCn1sc4ccccc4c1=O)(C3)C2 | 20.8 (≈ 8 µg/mL) | 20.8 (≈ 8 µg/mL) | > 1300 | 4.23 | 4.62 | – |
| – | O=C(CCn1sc2ccccc2c1=O)NC12CC3CC(CC(O)(C3)C1)C2 | 43 (≈ 16 µg/mL) | 85.9 (≈ 32 µg/mL) | > 1340 | 7.13 | 6.44 | – |
| – | CC12CC3CC(C)(C1)CC(NC(=O)Cn1sc4ccccc4c1=O)(C3)C2 | 86.4 (≈ 32 µg/mL) | 43.2 (≈ 16 µg/mL) | > 1350 | 4.09 | 4.99 | – |
| – | O=C(Cn1sc2ccccc2c1=O)NNC(=O)C12CC3CC(CC(C3)C1)C2 | 41.5 (≈ 16 µg/mL) | 10.4 (≈ 4 µg/mL) | > 1300 | 14.4 | 3.8 | – |
| – | O=C(Cn1sc2ccccc2c1=O)NC12CC3CC(CC(C3)C1)C2 | 2.92 (≈ 1 µg/mL) | 1.46 (≈ 0.5 µg/mL) | > 1500 | 1.27 | 6.11 | Active |
| Not Active | O=C(CN1Cc2ccccc2C1=O)NC12CC3CC(CC(C3)C1)C2 | > 1540 | > 1540 | > 1540 | 263 | – | – |
| – | CC12CC3(C)CC(O)(C1)CC(NC(=O)CCn1sc4ccccc4c1=O)(C2)C3 | 40 (≈ 16 µg/mL) | 40 (≈ 16 µg/mL) | > 1250 | 7.52 | 7.06 | – |
| – | C=CS(=O)(=O)c1ccccc1 [(ETHENYLSULFONYL)BENZENE] | > 2960 | > 2960 | > 2960 | 7.91 | – | – |
| – | O=C(O)CCn1sc2ccccc2c1=O | 287 (≈ 64 µg/mL) | 287 (≈ 64 µg/mL) | 71.7 (≈ 16 µg/mL) | 21.8 | 12.8 | – |
| – | O=C(CCn1sc2cccc(F)c2c1=O)NC12CC3CC(CC(C3)C1)C2 | 85.5 (≈ 32 µg/mL) | 10.7 (≈ 4 µg/mL) | > 1340 | 0.9 | 4.01 | – |
| – | O=C(CCn1sc2ccccc2c1=O)NC12CC3CC(CC(C3)C1)C2 | 22.4 (≈ 8 µg/mL) | 5.61 (≈ 2 µg/mL) | > 1400 | 5.95 | 3.81 | – |
